Data reported in ChEMBL document CHEMBL3600357 (J Med Chem, 2015).
Active and inactive are the calls of the source. The calls are words filed in the database; no cut-off is given here.

What was measured:
[1] = test system: SJSA-1; test: Inhibition of cell proliferation of human SJSA1 cells
[2] = Intrinsic clearance in monkey liver microsomes; format: ADME, Macaca mulatta; conditions: rhesus monkey, read-out: CLH
[3] = Intrinsic clearance in human liver microsomes; format: ADME; conditions: read-out: CLH
[4] = test system: Rattus norvegicus; test: Terminal half life in Sprague-Dawley rat at 1 mg/kg, iv; format: ADME, organism-based; conditions: in vivo
In short: (§1)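 Sprague-Dawley rats. IV dose given as a solution in NMP:PEG200 (10:90); 3 mg/kg PO given as a suspension in CMC:water:Tween (0.5:99:0.5). AUC and Cmax dose-normalized to 1 mg/kg. Mean ± SD from four rats.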

[5] = test system: Rattus norvegicus; test: Volume of distribution at steady state in Sprague-Dawley rat at 1 mg/kg, iv; format: ADME, organism-based; conditions: in vivo
[6] = test system: Rattus norvegicus; test: AUC in Sprague-Dawley rat at 3 mg/kg, po; format: ADME, organism-based; conditions: in vivo; in short: as §1
[7] = Protein binding in Sprague-Dawley rat plasma by equilibrium dialysis method; format: ADME, cell-free; conditions: read-out: PPB
In short: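 Rat plasma protein binding by rapid equilibrium dialysis (RED) in 100% plasma.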

[8] = target: E3 ubiquitin-protein ligase Mdm2 (Mus musculus, UniProt P23804); test: Inhibition of mouse MDM2 by TR-FRET assay
[9] = Inhibition of rat MDM2 by TR-FRET assay
[10] = test system: Mus musculus; test: Oral bioavailability in OF1 mouse at 3 mg/kg; format: ADME, organism-based; conditions: in vivo
[11] = Protein binding in OF1 mouse plasma by equilibrium dialysis method; format: ADME, cell-free; conditions: read-out: PPB
[12] = Cmax in beagle dog at 0.3 mg/kg, po; format: ADME, organism-based, Canis lupus familiaris; parameters: dose 0.3 mg/kg, route oral; conditions: in vivo
[13] = test system: Canis familiaris; test: Oral bioavailability in beagle dog at 0.3 mg/kg; format: ADME, organism-based, Canis lupus familiaris; conditions: in vivo
[14] = test system: Cynomolgus monkey; test: AUC in cynomolgus monkey at 0.3 mg/kg, po; format: ADME, organism-based, Macaca fascicularis; conditions: in vivo
[15] = target: Apoptosis regulator Bcl-2 (Homo sapiens, UniProt P10415); test: Inhibition of Bcl2 (unknown origin) assessed as inhibition of Bcl2-Bad interaction by TR-FRET assay
[16] = target: Induced myeloid leukemia cell differentiation protein Mcl-1 (Homo sapiens, UniProt Q07820); test: Inhibition of Mcl1 (unknown origin) assessed as inhibition of Mcl1-Noxa interaction by TR-FRET assay
[17] = target: E3 ubiquitin-protein ligase XIAP (Homo sapiens, UniProt P98170); test: Inhibition of XIAP (unknown origin) assessed as inhibition of XIAP-BIR3 interaction by TR-FRET assay
[18] = test system: HCT-116; test: Inhibition of cell proliferation of human HCT116 cells expressing p53
[19] = test system: HCT-116; test: Inhibition of cell proliferation of human HCT116 cells deficient with p53 gene
[20] = Inhibition of cell proliferation of human SJSA1 cells expressing p53; conditions: SJSA-1
[21] = Inhibition of cell proliferation of human Saos2 cells deficient with p53 gene; conditions: SAOS-2
[22] = test system: Rattus norvegicus; test: In-vivo inhibition of MDM2/p53 interaction in human SJSA1 cells xenografted rat assessed as increase in p21 mRNA level at 30 mg/kg, po measured within 72 hrs post dose by qRT-PCR method; format: functional, organism-based; conditions: SJSA-1
In short: (§2)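 SJSA-1 (MDM2-amplified) tumour-bearing rats were dosed at 30 mg/kg. Tumour samples were collected over time, and p21, MDM2 and PUMA mRNA were measured as p53 pharmacodynamic markers, alongside compound levels.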

[23] = test system: Rattus norvegicus; test: In-vivo inhibition of MDM2/p53 interaction in human SJSA1 cells xenografted rat assessed as increase in MDM2 mRNA level at 30 mg/kg, po measured within 72 hrs post dose by qRT-PCR method; format: functional, organism-based; conditions: SJSA-1; in short: as §2
[24] = test system: Rattus norvegicus; test: In-vivo inhibition of MDM2/p53 interaction in human SJSA1 cells xenografted rat assessed as increase in PUMA mRNA level at 30 mg/kg, po measured within 72 hrs post dose by qRT-PCR method; format: functional, organism-based; conditions: SJSA-1; in short: as §2
[25] = test system: SJSA-1; test: Antitumor activity against human SJSA1 cells xenografted in rat assessed as reduction tumor growth dosed orally on daily basis under q24h regime; format: functional, organism-based
In short: (§3)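 SJSA-1 tumour-bearing rats were treated either daily or 3qw (Monday, Wednesday and Friday) across a range of doses, and tumour growth was followed over the treatment course. Plasma AUC0-24 was also determined, along with AUC0-48 for the 3qw schedule.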

[26] = test system: SJSA-1; test: Antitumor activity against human SJSA1 cells xenografted in rat assessed as reduction tumor growth dosed orally three times per week; format: functional, organism-based; in short: as §3
[27] = test system: Rattus norvegicus; test: Toxicity in human SJSA1 cells xenografted dosed rat assessed as drug toleration dosed orally on daily basis under q24h regime; format: organism-based, SJSA-1; conditions: in vivo, po
In short: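 Rats bearing MDM2-amplified SJSA-1 human tumours, treated daily. Tolerability was monitored during treatment. Histopathology for compound-related findings was performed at the 30 mg/kg daily dose.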

[28] = test system: Rattus norvegicus; test: Toxicity in human SJSA1 cells xenografted dosed rat assessed as induction of histopathological changes at 30 mg/kg, po qd; format: organism-based, SJSA-1; conditions: in vivo
In short: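 Daily treatment of SJSA-1 tumour-bearing rats; histopathology was performed on the 30 mg/kg daily dose group to look for compound-related findings.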

[29] = organism: Rattus norvegicus; test: Toxicity in rat assessed as changes in heart parameters; format: organism-based; conditions: in vivo
[30] = organism: Rattus norvegicus; test: Toxicity in male rat assessed as changes in adrenal gland parameters; format: organism-based; conditions: in vivo
[31] = organism: Rattus norvegicus; test: Toxicity in female rat assessed as changes in adrenal gland parameters; format: organism-based; conditions: in vivo
[32] = test system: Rattus norvegicus; test: Toxicity in human SJSA1 cells xenografted rat assessed as change in body weight at 20 mg/kg, po qd (reference value: 1.9 to 6.8%); format: organism-based, SJSA-1; conditions: in vivo
[33] = test system: Rattus norvegicus; test: Toxicity in human SJSA1 cells xenografted rat assessed as change in body weight at 30 mg/kg, po qd (reference value: 1.9 to 6.8%); format: organism-based, SJSA-1; conditions: in vivo
[34] = test system: Rattus norvegicus; test: Toxicity in human SJSA1 cells xenografted rat assessed as mouse survival at 10 mg/kg, po qd; format: organism-based, SJSA-1; conditions: in vivo
In short: (§4)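 Tolerability was monitored in SJSA-1 tumour-bearing rats during the daily and 3qw (Monday, Wednesday, Friday) treatment schedules. Histopathology was done on all 3qw doses and on the 30 mg/kg daily group.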

[35] = test system: Rattus norvegicus; test: Toxicity in human SJSA1 cells xenografted rat assessed as mouse survival at 20 mg/kg, po qd; format: organism-based, SJSA-1; conditions: in vivo; in short: as §4
[36] = test system: Rattus norvegicus; test: Toxicity in human SJSA1 cells xenografted rat assessed as mouse survival at 30 mg/kg, po dosed 3 times per week; format: organism-based, SJSA-1; conditions: in vivo; in short: as §4
[37] = AUC (0 to 24 hrs) in human SJSA1 cells xenografted rat assessed as mouse survival at 20 mg/kg, po qd; format: ADME, organism-based, SJSA-1; parameters: time < 24 hr, dose 20 mg/kg, route oral; conditions: in vivo
In short: (§5)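 Rats bearing MDM2-amplified human SJSA-1 tumors, dosed orally either daily or 3qw (Monday, Wednesday, Friday). Plasma exposure reported as AUC0-24, plus AUC0-48 for the 3qw schedule.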

[38] = AUC (0 to 24 hrs) in human SJSA1 cells xenografted rat assessed as mouse survival at 30 mg/kg, po qd; format: ADME, organism-based, SJSA-1; parameters: time < 24 hr, dose 30 mg/kg, route oral; conditions: in vivo; in short: as §5
[39] = AUC (0 to 24 hrs) in human SJSA1 cells xenografted rat assessed as mouse survival at 30 mg/kg, po dosed 3 times per week; format: ADME, organism-based, SJSA-1; parameters: dose 30 mg/kg, time < 24 hr, route oral; conditions: in vivo; in short: as §5
[40] = AUC (0 to 48 hrs) in human SJSA1 cells xenografted rat assessed as mouse survival at 30 mg/kg, po dosed 3 times per week; format: ADME, organism-based, SJSA-1; parameters: time < 48 hr, dose 30 mg/kg, route oral; conditions: in vivo; in short: as §5
[41] = AUC (0 to 48 hrs) in human SJSA1 cells xenografted rat assessed as mouse survival at 70 mg/kg, po dosed 3 times per week; format: ADME, organism-based, SJSA-1; parameters: time < 48 hr, dose 70 mg/kg, route oral; conditions: in vivo; in short: as §5

E3 ubiquitin-protein ligase XIAP, sequence (P98170 whole entry): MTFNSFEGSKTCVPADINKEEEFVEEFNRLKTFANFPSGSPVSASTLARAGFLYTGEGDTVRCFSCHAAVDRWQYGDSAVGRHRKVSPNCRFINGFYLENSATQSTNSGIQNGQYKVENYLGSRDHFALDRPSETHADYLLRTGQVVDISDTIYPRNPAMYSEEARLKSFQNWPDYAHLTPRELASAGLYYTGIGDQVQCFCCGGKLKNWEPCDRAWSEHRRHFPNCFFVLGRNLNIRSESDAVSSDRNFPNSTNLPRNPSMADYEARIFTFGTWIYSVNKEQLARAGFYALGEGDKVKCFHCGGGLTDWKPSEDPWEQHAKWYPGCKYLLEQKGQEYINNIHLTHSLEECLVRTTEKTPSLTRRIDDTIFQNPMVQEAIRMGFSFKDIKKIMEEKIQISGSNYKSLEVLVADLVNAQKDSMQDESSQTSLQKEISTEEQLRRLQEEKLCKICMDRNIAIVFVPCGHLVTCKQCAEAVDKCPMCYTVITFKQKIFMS
E3 ubiquitin-protein ligase Mdm2, sequence (P23804 whole entry): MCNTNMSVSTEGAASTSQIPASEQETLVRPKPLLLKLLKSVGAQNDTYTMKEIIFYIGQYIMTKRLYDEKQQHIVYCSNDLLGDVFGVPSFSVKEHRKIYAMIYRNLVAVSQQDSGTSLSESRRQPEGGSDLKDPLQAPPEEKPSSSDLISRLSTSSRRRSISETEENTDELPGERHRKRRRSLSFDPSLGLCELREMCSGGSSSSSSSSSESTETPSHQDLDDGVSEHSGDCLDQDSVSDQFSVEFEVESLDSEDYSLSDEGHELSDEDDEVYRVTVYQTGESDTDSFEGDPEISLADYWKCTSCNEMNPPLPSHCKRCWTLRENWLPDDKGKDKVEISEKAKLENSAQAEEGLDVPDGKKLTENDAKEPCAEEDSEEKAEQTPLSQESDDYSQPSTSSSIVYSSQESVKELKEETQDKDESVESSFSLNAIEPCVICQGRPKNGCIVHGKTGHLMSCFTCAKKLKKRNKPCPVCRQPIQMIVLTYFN
Apoptosis regulator Bcl-2, sequence (P10415 whole entry): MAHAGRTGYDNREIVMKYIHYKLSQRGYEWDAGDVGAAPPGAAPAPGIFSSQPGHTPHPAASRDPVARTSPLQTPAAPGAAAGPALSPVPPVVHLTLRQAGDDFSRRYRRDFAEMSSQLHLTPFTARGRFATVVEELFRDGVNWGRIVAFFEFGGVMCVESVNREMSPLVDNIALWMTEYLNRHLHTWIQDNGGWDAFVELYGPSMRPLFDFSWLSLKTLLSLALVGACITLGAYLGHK
Induced myeloid leukemia cell differentiation protein Mcl-1, sequence (Q07820 whole entry): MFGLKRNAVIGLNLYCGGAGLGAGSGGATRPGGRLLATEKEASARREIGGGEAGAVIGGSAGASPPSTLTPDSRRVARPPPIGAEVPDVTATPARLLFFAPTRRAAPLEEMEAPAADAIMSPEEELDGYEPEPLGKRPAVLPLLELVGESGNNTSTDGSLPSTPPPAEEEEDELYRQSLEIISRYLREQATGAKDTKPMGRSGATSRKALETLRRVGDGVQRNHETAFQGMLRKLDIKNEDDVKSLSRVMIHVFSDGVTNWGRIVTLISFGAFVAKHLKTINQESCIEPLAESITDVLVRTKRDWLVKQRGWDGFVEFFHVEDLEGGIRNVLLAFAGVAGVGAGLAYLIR

COc1cc2c(cc1OC(C)C)[C@H](c1ccc(Cl)cc1)N(c1ccc(N(C)C[C@H]3CC[C@H](N4CCN(C)C(=O)C4)CC3)cc1)C(=O)C2 [CGM-097]
GI50 [1]: 350 nM | microsomal CLint [2]: 26.6 µL/min/mg | microsomal CLint [3]: 52.3 µL/min/mg | beta t1/2 [4]: 12.1 h | Vdss [5]: 6.4 L/kg | AUC [6]: 2.779 µM·h | fraction unbound [7]: < 0.01 | Ki [8]: 65.9 nM | Ki [9]: 47.4 nM | F [10]: 71% | fraction unbound [11]: < 0.01 | Cmax [12]: 251 nM | F [13]: 74% | AUC [14]: 3.73 µM·h | IC50 [15]: > 50000 nM | IC50 [16]: > 50000 nM | IC50 [17]: > 50000 nM | IC50 [18]: 454 nM | IC50 [19]: 16000 nM | IC50 [20]: 353 nM | IC50 [21]: 20500 nM | inhibition [22]: Active | inhibition [23]: Active | inhibition [24]: Active | growth inhibition (GI) [25]: Dose-dependent effect | growth inhibition (GI) [26]: Dose-dependent effect | Activity [27]: Non-toxic | Activity [28]: Non-toxic | Activity [29]: Toxic | Activity [30]: Toxic | Activity [31]: Toxic | Activity [32]: 3.4% | Activity [33]: 4.5% | Activity [34]: Non-toxic | Activity [35]: Non-toxic | Activity [36]: Non-toxic | AUC at 24 h [37]: 163 µM·h | AUC at 24 h [38]: 421 µM·h | AUC at 24 h [39]: 230 µM·h | AUC at 48 h [40]: 381 µM·h | AUC at 48 h [41]: 1040 µM·h
